Test results taken from ChEMBL document CHEMBL4354819, “Discovery of Novel Small Molecule Dual Inhibitors Targeting Toll-Like Receptors 7 and 8” (J Med Chem, 2019).

Legend:
Toll-like receptor 7 = molecular target: T1, Toll-like receptor 7 (Homo sapiens, UniProt Q9NYK1); test: Inhibition of human TLR7 expressed in HEK293 cells assessed as reduction in R848-induced NFkappaB production incubated for 16 hrs by quanti-blue SEAP assay; type: cell-based
T1 sequence (Q9NYK1 whole entry): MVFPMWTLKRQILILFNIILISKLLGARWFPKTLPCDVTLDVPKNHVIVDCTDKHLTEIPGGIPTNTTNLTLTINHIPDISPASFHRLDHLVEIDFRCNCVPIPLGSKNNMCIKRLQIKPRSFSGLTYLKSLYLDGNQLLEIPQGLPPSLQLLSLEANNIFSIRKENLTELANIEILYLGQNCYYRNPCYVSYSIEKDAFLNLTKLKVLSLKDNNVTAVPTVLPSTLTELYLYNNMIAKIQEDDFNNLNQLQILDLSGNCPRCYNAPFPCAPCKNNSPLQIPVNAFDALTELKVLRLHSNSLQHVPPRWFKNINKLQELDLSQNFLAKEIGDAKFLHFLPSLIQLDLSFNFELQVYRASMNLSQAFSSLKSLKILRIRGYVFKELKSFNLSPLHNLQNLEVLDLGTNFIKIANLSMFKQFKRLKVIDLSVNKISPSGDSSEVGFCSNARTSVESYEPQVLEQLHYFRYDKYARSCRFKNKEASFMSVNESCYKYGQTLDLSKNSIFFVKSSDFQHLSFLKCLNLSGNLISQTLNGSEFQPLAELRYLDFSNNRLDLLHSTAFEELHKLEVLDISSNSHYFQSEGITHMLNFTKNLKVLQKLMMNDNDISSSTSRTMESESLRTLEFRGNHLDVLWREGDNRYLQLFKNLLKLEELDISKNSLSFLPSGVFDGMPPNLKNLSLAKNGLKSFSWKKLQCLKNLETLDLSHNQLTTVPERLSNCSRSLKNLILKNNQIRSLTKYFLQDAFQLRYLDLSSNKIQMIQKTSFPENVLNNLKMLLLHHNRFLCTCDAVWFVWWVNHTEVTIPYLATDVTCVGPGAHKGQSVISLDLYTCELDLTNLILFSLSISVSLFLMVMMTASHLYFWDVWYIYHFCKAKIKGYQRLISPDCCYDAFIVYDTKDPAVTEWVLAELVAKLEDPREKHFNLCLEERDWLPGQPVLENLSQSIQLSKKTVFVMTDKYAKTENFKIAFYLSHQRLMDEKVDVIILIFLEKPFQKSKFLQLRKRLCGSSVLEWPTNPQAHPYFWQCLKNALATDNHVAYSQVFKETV
Procedure, shortened: (§1)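 HEK 293-Blue cells stably expressing hTLR7 or hTLR8 with an inducible SEAP reporter were incubated 16 h with compound under 1 µg/mL R848 stimulation. SEAP was read at 620 nm. Data were normalized to the R848 control, and IC50 was taken from concentration-response curves. […] Mean ± s.d., n = 3 independent experiments.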

[1] = molecular target: T2, Toll-like receptor 8 (Homo sapiens) (UniProt Q9NR97); test: Inhibition of human TLR8 expressed in HEK293 cells assessed as reduction in R848-induced NFkappaB production at 1.5 to 5 uM incubated for 16 hrs by quanti-blue SEAP assay; type: cell-based
T2 sequence (whole entry): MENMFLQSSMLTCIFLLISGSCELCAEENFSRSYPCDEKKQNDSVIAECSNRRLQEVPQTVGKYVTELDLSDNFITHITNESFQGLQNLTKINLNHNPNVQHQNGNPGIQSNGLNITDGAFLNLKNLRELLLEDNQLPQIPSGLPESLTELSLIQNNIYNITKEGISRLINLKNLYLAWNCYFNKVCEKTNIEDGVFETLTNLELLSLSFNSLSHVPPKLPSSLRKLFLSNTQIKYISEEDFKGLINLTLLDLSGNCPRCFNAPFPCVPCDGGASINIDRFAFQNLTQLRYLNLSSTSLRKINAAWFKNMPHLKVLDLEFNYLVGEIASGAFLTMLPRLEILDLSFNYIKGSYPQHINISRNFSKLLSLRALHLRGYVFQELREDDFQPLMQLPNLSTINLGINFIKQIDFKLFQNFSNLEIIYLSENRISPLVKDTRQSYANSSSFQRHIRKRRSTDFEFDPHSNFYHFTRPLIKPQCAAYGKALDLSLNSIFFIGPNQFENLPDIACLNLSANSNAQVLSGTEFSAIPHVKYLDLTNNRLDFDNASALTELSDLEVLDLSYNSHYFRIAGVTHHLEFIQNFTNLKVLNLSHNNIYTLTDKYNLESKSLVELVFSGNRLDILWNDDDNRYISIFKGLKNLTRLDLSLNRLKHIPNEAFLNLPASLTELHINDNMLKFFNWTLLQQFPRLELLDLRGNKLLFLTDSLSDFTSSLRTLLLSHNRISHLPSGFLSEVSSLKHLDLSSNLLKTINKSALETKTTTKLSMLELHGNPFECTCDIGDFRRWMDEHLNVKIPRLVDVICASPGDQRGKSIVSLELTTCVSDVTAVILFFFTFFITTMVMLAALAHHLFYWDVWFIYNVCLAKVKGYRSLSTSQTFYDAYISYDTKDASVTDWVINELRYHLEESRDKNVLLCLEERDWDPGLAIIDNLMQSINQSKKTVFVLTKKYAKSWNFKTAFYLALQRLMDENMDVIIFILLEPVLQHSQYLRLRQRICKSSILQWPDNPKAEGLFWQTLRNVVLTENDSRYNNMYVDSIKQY
Procedure, shortened: (§2)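 Selectivity panel in stably transfected HEK 293-Blue cells, each overexpressing one human TLR with an inducible SEAP reporter. Agonists: Pam3CSK4 (TLR1/2), Pam2CSK4 (TLR2/6), poly(I:C) (TLR3), LPS (TLR4), R848 (TLR7/8), ODN 2006 (TLR9). Cells were exposed to compound for 16 h. Activity = (raw − untreated)/(ligand + solvent − untreated), with ligand + solvent set as 100%.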

[2] = molecular target: T2, Toll-like receptor 8 (Homo sapiens); test: Inhibition of human TLR8 expressed in HEK293 cells assessed as reduction in R848-induced NFkappaB production at 50 uM incubated for 16 hrs by quanti-blue SEAP assay relative to control; type: cell-based; procedure, shortened: as §1
[3] = molecular target: T3, Toll-like receptor 7 (Homo sapiens) (UniProt Q9NYK1); test: Inhibition of human TLR7 expressed in HEK293 cells assessed as reduction in resiquimod-induced NFkappaB production at 1.5 to 5 uM incubated for 16 hrs by quanti-blue SEAP assay; type: cell-based; procedure, shortened: as §2
T3 sequence (whole entry): T1 sequence (Q9NYK1 whole entry)

[4] = molecular target: T3, Toll-like receptor 7 (Homo sapiens); test: Inhibition of human TLR7 expressed in HEK293 cells assessed as reduction in R848-induced NFkappaB production at 50 uM incubated for 16 hrs by quanti-blue SEAP assay relative to control; type: cell-based; procedure, shortened: as §1
Toll-like receptor 8 = molecular target: T4, Toll-like receptor 8 (Homo sapiens, UniProt Q9NR97); test: Inhibition of human TLR8 expressed in HEK293 cells assessed as reduction in R848-induced NFkappaB production incubated for 16 hrs by quanti-blue SEAP assay; type: cell-based; procedure, shortened: as §1
T4 sequence (Q9NR97 whole entry): T2 sequence (whole entry)

[5] = molecular target: Toll-like receptor 7 (Homo sapiens) (UniProt Q9NYK1); test: Inhibition of human TLR7 expressed in HEK293 cells assessed as reduction in R848-induced NFkappaB production incubated for 16 hrs by quanti-blue SEAP assay; details: concentration not given here
[6] = molecular target: Toll-like receptor 8 (Homo sapiens) (UniProt Q9NR97); test: Inhibition of human TLR8 expressed in HEK293 cells assessed as reduction in resiquimod-induced NFkappaB production at 1.5 to 5 uM incubated for 16 hrs by quanti-blue SEAP assay

inhibition [3] | IC50 (Toll-like receptor 8) | further results | Compound
 |  | IC50 (Toll-like receptor 7): > 50000 nM; inhibition [1]: 0% | O=C(Nc1ccc(Oc2cc(C(F)(F)F)cc(C(F)(F)F)c2)cc1)c1ncccc1F
 |  | IC50 (Toll-like receptor 7): > 50000 nM; inhibition [2]: 20 to 30% | O=C(Nc1ccc(Oc2cc(C(F)(F)F)cc(C(F)(F)F)c2)cc1)c1ccc2[nH]ccc2c1
0% |  | inhibition [1]: 0% | Fc1cccc(I)c1-c1nc2cc(Oc3cc(C(F)(F)F)cc(C(F)(F)F)c3)ccc2[nH]1
 |  | inhibition [4]: 20 to 30%; inhibition [2]: 20 to 30% | O=C(Nc1ccc(Oc2cc(C(F)(F)F)cc(C(F)(F)F)c2)cc1)c1c(O)cccc1F
 | 1110 nM | inhibition [4]: 20 to 30% | O=C(Nc1ccc(Oc2cc(C(F)(F)F)cc(C(F)(F)F)c2)cc1)c1cc(Cl)ccc1F
 | 2040 nM |  | O=C(Nc1ccc(Oc2cc(Cl)cc(C(F)(F)F)c2)cc1)c1c(F)cccc1Cl
 | 2410 nM | IC50 (Toll-like receptor 7): 2650 nM | O=C(Nc1ccc(Oc2cccc(C(F)(F)F)c2)cc1)c1c(F)cccc1Cl
0% | 4020 nM |  | O=C(Nc1ccc(Oc2cc(C(F)(F)F)cc(C(F)(F)F)c2)cc1O)c1c(F)cccc1Cl
 |  | inhibition [5]: 0%; IC50 [6]: 1400 nM | O=C(Nc1cc(C(F)(F)F)cc(C(F)(F)F)c1)c1c(F)cccc1Cl
 | 880 nM |  | N#Cc1c(Br)cccc1Oc1ccc(-c2nnco2)cc1
0% |  |  | O=C(Nc1cccc(Oc2cc(C(F)(F)F)cc(C(F)(F)F)c2)c1)c1c(F)cccc1Cl
 | 2630 nM | IC50 (Toll-like receptor 7): 4730 nM | O=C(Nc1ccc(Oc2cc(C(F)(F)F)cc(C(F)(F)F)c2)cc1O)c1c(F)cccc1I
 | 7260 nM |  | c1ccc(Oc2ccc(-c3nnco3)cc2)cc1
0% |  | inhibition [1]: 0% | O=C(Nc1ccc(Oc2cc(C(F)(F)F)cc(C(F)(F)F)c2)cc1)c1c(F)c(F)c(F)c(F)c1F
0% |  | inhibition [1]: 0% | O=S(=O)(Nc1ccc(Oc2cc(C(F)(F)F)cc(C(F)(F)F)c2)cc1)c1ccccc1F
 | 2320 nM |  | O=C(Nc1ccc(Oc2cc(Br)cc(C(F)(F)F)c2)cc1)c1c(F)cccc1Cl
 | 5290 nM |  | Nc1c(Cl)cccc1Oc1ccc(-c2nnco2)cc1
 | 6000 nM | IC50 (Toll-like receptor 7): 1000 nM | O=C(Nc1ccc(Oc2cc(C(F)(F)F)cc(C(F)(F)F)c2)cc1)c1c(F)cccc1Br
0% | > 50000 nM |  | O=C(Nc1ccc(Oc2cc(C(F)(F)F)cc(C(F)(F)F)c2)cc1)c1ccc(O)cc1F
 |  | inhibition [1]: 0% | Cc1nnc(-c2ccc(C(=O)Oc3cccc(Cl)c3C#N)cc2)o1
0% |  | inhibition [1]: 0% | O=S(=O)(Nc1ccc(Oc2cc(C(F)(F)F)cc(C(F)(F)F)c2)cc1)c1c(F)cccc1Cl
